Reference: article PMC5769151 (Journal of medicinal chemistry, 2015)

Experiments:
[1] = target: MOR (Homo sapiens, UniProt P35372); assay type: cell-based
[2] = tested on: GPI (MOR); experiment: Guinea pig isolated ileum; assay type: cell-based; conditions: IC50 μ / IC50 δ
Method in brief: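 Male Hartley guinea pig ileum LMMP (0.1 Hz, 0.4 ms) and male ICR mouse vasa deferentia (0.5 g tension, Mg-free Krebs, 37 °C, O2/CO2 95:5; 0.1 Hz single pulses, 2.0 ms), electrically stimulated at supramaximal voltage.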

[3] = target: μ opioid receptor (MOR); assay type: binding
[4] = target: GPI/LMMP (NK1R) (Cavia porcellus, UniProt P30547); experiment: GPI/LMMP functional assay at NK1R; assay type: cell-based, guinea pig; conditions: at the concentration printed in the cell
Chain of GPI/LMMP (NK1R) (P30547 whole entry): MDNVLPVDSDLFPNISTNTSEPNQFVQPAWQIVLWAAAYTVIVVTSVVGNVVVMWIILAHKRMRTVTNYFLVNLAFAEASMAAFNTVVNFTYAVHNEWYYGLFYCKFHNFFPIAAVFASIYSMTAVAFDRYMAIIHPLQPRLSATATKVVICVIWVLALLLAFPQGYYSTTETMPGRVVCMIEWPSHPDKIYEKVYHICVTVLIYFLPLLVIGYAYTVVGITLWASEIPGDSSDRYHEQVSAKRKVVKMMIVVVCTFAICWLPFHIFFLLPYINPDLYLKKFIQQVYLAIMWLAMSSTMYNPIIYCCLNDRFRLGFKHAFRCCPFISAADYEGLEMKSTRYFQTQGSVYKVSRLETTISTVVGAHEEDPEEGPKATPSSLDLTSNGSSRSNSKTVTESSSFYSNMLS

[5] = target: T1, NK1R (Homo sapiens, UniProt P25103); assay type: cell-based
Target sequence in this assay (P25103 whole entry, species assumed): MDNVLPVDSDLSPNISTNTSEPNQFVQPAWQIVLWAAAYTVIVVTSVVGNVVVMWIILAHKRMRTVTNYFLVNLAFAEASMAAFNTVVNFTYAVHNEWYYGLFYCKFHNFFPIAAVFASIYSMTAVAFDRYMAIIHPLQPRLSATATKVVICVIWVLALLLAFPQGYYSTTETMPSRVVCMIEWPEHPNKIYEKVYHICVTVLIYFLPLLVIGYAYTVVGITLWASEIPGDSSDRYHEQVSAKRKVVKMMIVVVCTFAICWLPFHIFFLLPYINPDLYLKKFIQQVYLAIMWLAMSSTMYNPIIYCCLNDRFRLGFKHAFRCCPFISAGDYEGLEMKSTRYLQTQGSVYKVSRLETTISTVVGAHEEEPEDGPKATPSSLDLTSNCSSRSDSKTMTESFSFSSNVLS

[6] = target: T1, NK1R; experiment: hNK1/CHO cell membrane radioligand binding assay; conditions: binding ratio human/rat NK1
Target sequence in this assay (P25103 whole entry): as the sequence (P25103 whole entry, species assumed) above

Chain of MOR (P35372 whole entry): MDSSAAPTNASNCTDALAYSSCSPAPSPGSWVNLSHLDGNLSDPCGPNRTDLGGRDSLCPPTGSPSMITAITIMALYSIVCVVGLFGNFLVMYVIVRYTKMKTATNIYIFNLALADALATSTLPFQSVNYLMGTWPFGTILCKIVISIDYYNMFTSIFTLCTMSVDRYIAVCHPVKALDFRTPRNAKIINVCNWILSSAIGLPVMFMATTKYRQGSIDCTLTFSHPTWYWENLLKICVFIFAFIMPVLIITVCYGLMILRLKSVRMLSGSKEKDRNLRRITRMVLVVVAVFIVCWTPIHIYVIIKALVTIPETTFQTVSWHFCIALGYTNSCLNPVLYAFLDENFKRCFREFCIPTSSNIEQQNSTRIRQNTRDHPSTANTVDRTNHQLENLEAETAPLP

Question: How did the “MOR/DOR IC50 ratio (cAMP assay)” value [1] turn out when Cc1cc(O)cc(C)c1C[C@H](N)C(=O)N[C@H](C)C(=O)NCC(=O)N[C@@H](Cc1ccccc1)C(=O)N1CCC[C@H]1C(=O)N[C@@H](CC(C)C)C(=O)N[C@@H](Cc1c[nH]c2ccccc12)C(=O)NCc1cc(C(F)(F)F)cc(C(F)(F)F)c1 [ligand 4] was run?
Answer: 6/1

Question: What about the “GPI/MVD IC50 ratio” value [2] of the same compound?
Answer: 26/1

Question: And the “Ki^μ/Ki^δ” value ([3]; binding ratio MOR/DOR)?
Answer: 3/1

Question: And the “log[IC50±] (MOR)” value ([3]; log IC50 from nonlinear regression, MOR binding)?
Answer: −8.63 ± 0.04

Question: What about the “GPI/LMMP (NK1R) agonism” value [4] of the same compound?
Answer: none at 100 nM

Question: What about the Kb [5] of the same compound?
Answer: 11 ± 10 nM

Question: What about the “Ki^hNK1/Ki^rNK1” value [6] of the same compound?
Answer: 1/19
